# Test results reported in ChEMBL document CHEMBL4725283, “Selective Peptidomimetic Inhibitors of NTMT1/2: Rational Design, Synthesis, Characterization, and Crystallographic Studies” (J Med Chem, 2020).
# The source made the active and inactive calls. The rule behind the calls is not given here. Where a SMILES comes first, the peptide text is derived from it. [ ]: non-standard residue; d: D form. The star is where a group is joined. ξ: configuration not given here. ξαMeP = CC1(C(=O)O)CCCN1; X1 = O=C(Cc1ccc(O)cc1)*; PhAc = O=C(Cc1ccccc1)*; Bz = O=C(c1ccccc1)*
# Tests used:
# [1] = target: T1, N-terminal Xaa-Pro-Lys N-methyltransferase 1 (Homo sapiens) (UniProt Q9BV86); assay: Substrate activity at recombinant human full-length His6-tagged NTMT1 (1 to 222 residues) expressed in Escherichia coli BL21-CodonPlus(DE3)-RIL competent cells by MALDI-MS analysis
# T1 sequence (whole entry): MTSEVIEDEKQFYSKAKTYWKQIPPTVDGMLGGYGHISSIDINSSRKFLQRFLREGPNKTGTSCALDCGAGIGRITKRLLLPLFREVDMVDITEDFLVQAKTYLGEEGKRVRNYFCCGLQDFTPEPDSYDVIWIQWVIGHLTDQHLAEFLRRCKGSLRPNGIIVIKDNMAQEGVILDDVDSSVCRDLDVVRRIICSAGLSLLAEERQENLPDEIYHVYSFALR
# [2] = target: T2, N-terminal Xaa-Pro-Lys N-methyltransferase 1 (Homo sapiens, UniProt Q9BV86); assay: (§1) Inhibition of recombinant human full-length His6-tagged NTMT1 (1 to 222 residues) expressed in Escherichia coli BL21-CodonPlus(DE3)-RIL competent cells pre-incubated for 10 mins in presence of SAM and SAHH before RCC1-6 addition and measured after 15 mins by fluorescence based SAHH-coupled assay
# T2 sequence (Q9BV86 whole entry): T1 sequence (whole entry)
# Method in brief: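 Pre-incubated 10 min at 37 °C, then started with RCC1-6 (10 µL of 50 µM stock in 100 µL). Line 11 screened at 30 µM; line 12 used 0–100 µM three-fold series, four-parameter fit. Triplicate.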
# [3] = target: T1, N-terminal Xaa-Pro-Lys N-methyltransferase 1 (Homo sapiens); assay: as §1, with “cells at 30 uM” for “cells”, “assay relative to control” for “assay”; conditions: time 25.0 min
# Method in brief: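 Pre-incubated 10 min at 37 °C, then started with RCC1-6 (10 µL of 50 µM stock in 100 µL). Read Ex 370/Em 500 nm for 15 min at 37 °C. Line 11 screened at 30 µM; line 12 used 0–100 µM three-fold series, four-parameter fit. Triplicate.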
# [4] = Drug penetration in human HCT116 cells at 1 uM by MALDI-MS analysis; type: ADME, cell-based; conditions: hct-116, 1 µM
# Method in brief: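 HCT116 cells in McCoy's 5A with 10% FBS and 1% antibiotic-antimycotic, seeded at 0.1 × 10^6 cells/mL in 24-well plates and incubated overnight at 37 °C, 5% CO2. Compound added and incubation continued for the specified time; TAT peptide run as control. Cells washed three times with PBS, freeze-lysed twice in liquid nitrogen, and lysate analysed by MALDI (DHB matrix) for intracellular compound.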
# [5] = target: T2, N-terminal Xaa-Pro-Lys N-methyltransferase 1; assay: Binding affinity to recombinant human full-length His6-tagged NTMT1 (1 to 222 residues) by ITC assay
# Method in brief: (§2)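 ITC at 25 °C. Purified protein (NTMT1 for line 1, NTMT2 for line 2) in 20 mM Tris-HCl pH 7.5, 150 mM NaCl, 0.5 mM TCEP at 30–50 µM final. Compound at 0.5–1 mM in the same buffer, titrated in as 26 injections of 10 µl, 180 s apart, reference power 15 µcal/sec.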
# [6] = target: N-terminal Xaa-Pro-Lys N-methyltransferase 2 (Homo sapiens, UniProt Q5VVY1); assay: Binding affinity to recombinant human full-length His6-tagged NTMT2 by ITC assay; method in brief: as §2
# [7] = target: T1, N-terminal Xaa-Pro-Lys N-methyltransferase 1 (Homo sapiens); assay: Inhibition of NTMT1 in human HCT116 cells assessed as decrease in me3-SPK level at 100 uM incubated for 72 hrs by Western blot analysis; type: cell-based
# Method in brief: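 HCT116 cells seeded at 20,000 cells/well and treated 3 days with compound or PBS. Lysed in RIPA for 30 min on ice; equal protein (BCA) run on 12.5% SDS-PAGE and transferred to PVDF. Blotted with anti-me3-SPK (1:5000) overnight at 4 °C, with Lamin B1, SET and RCC1 antibodies, then HRP anti-rabbit.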
# Sequence of N-terminal Xaa-Pro-Lys N-methyltransferase 2 (Q5VVY1 whole entry): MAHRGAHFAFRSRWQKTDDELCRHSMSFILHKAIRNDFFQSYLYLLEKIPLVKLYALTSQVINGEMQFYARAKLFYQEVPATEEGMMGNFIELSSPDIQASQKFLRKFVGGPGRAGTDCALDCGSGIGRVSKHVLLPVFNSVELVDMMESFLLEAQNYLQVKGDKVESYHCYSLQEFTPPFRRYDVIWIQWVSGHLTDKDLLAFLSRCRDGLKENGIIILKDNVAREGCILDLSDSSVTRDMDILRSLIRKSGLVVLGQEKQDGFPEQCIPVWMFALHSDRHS
Compound,Activity [1],IC50 [2] [µM],further results
NCCCC[C@H](NC(=O)[C@@H]1CCCN1C(=O)Cc1ccc(O)cc1)C(=O)NCC(N)=O,inactive,13,
N=C(N)NCCC[C@H](NC(=O)[C@H](CCCCN)NC(=O)[C@@H]1CCCN1C(=O)Cc1ccccc1)C(N)=O (PhAc-Pro-Lys-Arg-NH2),inactive,6.85,inhibition [3]: > 50%
NCCCC[C@H](NC(=O)[C@@H]1CCCN1C(=O)Cc1ccc(O)cc1)C(N)=O,inactive,16,
C[C@@H](O)[C@H](NC(=O)[C@H](CCCCN)NC(=O)[C@@H]1CCCN1C(=O)Cc1ccc(O)cc1)C(N)=O,inactive,4.8,
N=C(N)NCCC[C@H](NC(=O)[C@H](CCCCN)NC(=O)[C@@H]1CCCN1C(=O)c1ccco1)C(N)=O,inactive,> 100,
N=C(N)NCCC[C@H](NC(=O)[C@H](CCCNC(=N)N)NC(=O)[C@H](CCCNC(=N)N)NC(=O)[C@H](CCC(N)=O)NC(=O)[C@H](CCCNC(=N)N)NC(=O)[C@H](CCCNC(=N)N)NC(=O)[C@H](CCCCN)NC(=O)[C@H](CCCCN)NC(=O)[C@H](CCCNC(=N)N)NC(=O)CNC(=O)[C@H](CCCNC(=N)N)NC(=O)[C@H](CCCCN)NC(=O)[C@@H]1CCCN1C(=O)Cc1ccc(O)cc1)C(N)=O,,,Drug uptake [4]: Active; Kd [5]: 0.6 µM; Kd [6]: 3.4 µM
N=C(N)NCCC[C@H](NC(=O)[C@H](CCCCN)NC(=O)c1cccc(NC(=O)Cc2ccc(O)cc2)c1)C(N)=O,inactive,> 100,
N=C(N)NCCC[C@H](NC(=O)[C@H](CCCCN)NC(=O)[C@@H]1CCCN1C(=O)C1CCCCC1)C(N)=O,inactive,> 100,
N=C(N)NCCC[C@H](NC(=O)C[C@@H](CCCN)NC(=O)[C@@H]1CCCN1C(=O)Cc1ccc(O)cc1)C(N)=O,inactive,32.9,
N=C(N)NCC[C@H](CC(N)=O)NC(=O)[C@H](CCCCN)NC(=O)[C@@H]1CCCN1C(=O)Cc1ccc(O)cc1,inactive,6.4,
N=C(N)NCCC[C@H](NC(=O)[C@H](CCCCN)NC(=O)c1ccccc1NC(=O)Cc1ccc(O)cc1)C(N)=O,inactive,> 100,
C[C@H](NC(=O)[C@H](CCCCN)NC(=O)[C@@H]1CCCN1C(=O)Cc1ccc(O)cc1)C(N)=O,inactive,4.8,
CC1(C(=O)N[C@@H](CCCCN)C(=O)N[C@@H](CCCNC(=N)N)C(N)=O)CCCN1C(=O)Cc1ccccc1 (stereo partly drawn) (PhAc-[ξαMeP]-Lys-Arg-NH2),inactive,> 100,
N=C(N)NCCC[C@H](NC(=O)[C@H](CCCNC(=N)N)NC(=O)[C@H](CCCNC(=N)N)NC(=O)[C@H](CCCNC(=N)N)NC(=O)[C@H](CCCNC(=N)N)NC(=O)[C@H](CCCNC(=N)N)NC(=O)[C@H](CCCCN)NC(=O)[C@@H]1CCCN1C(=O)Cc1ccc(O)cc1)C(N)=O (X1-PKRRRRRR-NH2),,,Drug uptake [4]: Active; Kd [5]: 0.3 µM; inhibition [7]: Active; Kd [6]: 1 µM
N=C(N)NCCC[C@H](NC(=O)[C@H](CCCCN)NC(=O)[C@@H]1CCCN1C(=O)C1CCCC1)C(N)=O,inactive,> 100,
N=C(N)NCCC[C@H](NC(=O)[C@H](CCCCN)NC(=O)[C@@H]1CCCN1C(=O)c1ccccc1)C(N)=O (Bz-Pro-Lys-Arg-NH2),inactive,> 100,

# Second part, led by results:
Activity [1],IC50 [2] [µM],Compound,further results
inactive,12,N=C(N)NCCC[C@H](NC(=O)[C@H](CCCCN)NC(=O)[C@@H]1CCCN1C(=O)CCc1ccc(N)cc1)C(N)=O,
inactive,> 100,COc1ccc(CC(=O)N2CCC[C@H]2C(=O)N[C@@H](CCCCN)C(=O)N[C@@H](CCCNC(=N)N)C(N)=O)cc1,
inactive,4.2,N=C(N)NCCC[C@@H](NC(=O)[C@H](CCCCN)NC(=O)[C@@H]1CCCN1C(=O)Cc1ccc(O)cc1)C(N)=O,
inactive,> 100,N=C(N)NCCC[C@H](NC(=O)[C@H](CCCCN)NC(=O)[C@@H]1CCCN1CCc1ccc(O)cc1)C(N)=O,
inactive,4.5,N=C(N)NCCC[C@H](NC(=O)[C@H](CCCCN)NC(=O)[C@@H]1CCCN1C(=O)CCc1ccc(O)cc1)C(N)=O,
inactive,1,NCCCC[C@H](NC(=O)[C@H](CCCCN)NC(=O)[C@@H]1CCCN1C(=O)Cc1ccc(O)cc1)C(N)=O,
inactive,4.3,N=C(N)NCCC[C@H](NC(=O)[C@H](CCCCN)NC(=O)[C@@H]1CCCN1C(=O)Cc1ccc(N)cc1)C(N)=O,
inactive,,N=C(N)NCCC[C@H](NC(=O)[C@H](CCCCN)NC(=O)[C@@H]1CCCN1C(=O)Cc1ccc(CO)cc1)C(N)=O,
